Assay results taken from ChEMBL document CHEMBL1137942, “Design, synthesis, and biological activity of novel, potent, and selective (benzoylaminomethyl)thiophene sulfonamide inhibitors of c-Jun-N-terminal kinase” (J Med Chem, 2004).
Active and inactive are the calls of the source. No cut-off for these calls is given here.

What was measured:
[1] = molecular target: CDK6/cyclin D3 (Homo sapiens) (UniProt P30281+Q00534); test: Percentage activity of human CDK6 with cyclin D3) in the presence of 10uM of compound and 10uM of ATP in comparison with control; assay type: protein-complex assay
[2] = molecular target: Inhibitor of nuclear factor kappa-B kinase subunit alpha (Homo sapiens) (UniProt O15111); test: Percentage activity of human IKK alpha in the presence of 10 uM of compound and 10 uM of ATP in comparison with control
[3] = molecular target: Protein kinase C iota type (Homo sapiens) (UniProt P41743); test: Percentage activity of human PKC iota in the presence of 10 uM of compound and 10 uM of ATP in comparison with control
[4] = molecular target: Serine/threonine-protein kinase D1 (Homo sapiens) (UniProt Q15139); test: Percentage activity of human PKC mu in the presence of 10 uM of compound and 10 uM of ATP in comparison with control
[5] = molecular target: RAF proto-oncogene serine/threonine-protein kinase (Homo sapiens) (UniProt P04049); test: Percentage activity of human c-RAF in the presence of 10 uM of compound and 10 uM of ATP in comparison with control
[6] = molecular target: Tyrosine-protein kinase SYK (Homo sapiens) (UniProt P43405); test: Percentage activity of human Syk in the presence of 10 uM of compound and 10 uM of ATP in comparison with control
[7] = molecular target: Rho-associated protein kinase 2 (Homo sapiens) (UniProt O75116); test: Percentage activity of human ROCK-II in the presence of 10 uM of compound and 10 uM of ATP in comparison with control
[8] = molecular target: Mitogen-activated protein kinase 10 (Homo sapiens) (UniProt P53779); test: Percentage activity of human JNK3 in the presence of 10 uM of compound and 10 uM of ATP in comparison with control
[9] = molecular target: Protein kinase C eta type (Homo sapiens) (UniProt P24723); test: Percentage activity of human PKC eta in the presence of 10 uM of compound and 10 uM of ATP in comparison with control
[10] = molecular target: Cyclin-dependent kinase 2/cyclin A (Homo sapiens) (UniProt P24941+P20248+P78396); test: Percentage activity of human CDK2 (with cyclin A) in the presence of 10 uM of compound and 10 uM of ATP in comparison with control; assay type: protein-complex assay
[11] = molecular target: Cyclin-dependent kinase 2/cyclin E (Homo sapiens) (UniProt P24864+P24941+O96020); test: Percentage activity of human CDK2 (with cyclin E) in the presence of 10 uM of compound and 10 uM of ATP in comparison with control; assay type: protein-complex assay
[12] = molecular target: Tyrosine-protein kinase Blk (Mus musculus) (UniProt P16277); test: Percentage activity of mouse Blk in the presence of 10 uM of compound and 10 uM of ATP in comparison with control
[13] = molecular target: Tyrosine-protein kinase Lyn (Homo sapiens) (UniProt P07948); test: Percentage activity of human Lyn in the presence of 10 uM of compound and 10 uM of ATP in comparison with control
[14] = molecular target: Tyrosine-protein kinase ZAP-70 (Homo sapiens) (UniProt P43403); test: Percentage activity of human ZAP-70 in the presence of 10 uM of compound and 10 uM of ATP in comparison with control
[15] = molecular target: Platelet-derived growth factor receptor (Homo sapiens) (UniProt P09619+P16234); test: Percentage activity of human PDGFR alpha in the presence of 10 uM of compound and 10 uM of ATP in comparison with control; assay type: protein-complex assay
[16] = molecular target: Receptor-type tyrosine-protein kinase FLT3 (Homo sapiens) (UniProt P36888); test: Percentage activity of human Flt3 in the presence of 10 uM of compound and 10 uM of ATP in comparison with control
[17] = molecular target: Ribosomal protein S6 kinase alpha-3 (Homo sapiens) (UniProt P51812); test: Percentage activity of human Rsk3 in the presence of 10uM of compound and 10uM of ATP in comparison with control
[18] = molecular target: Cyclin-dependent kinase 7/ cyclin H (Homo sapiens) (UniProt P51946+P50613); test: Percentage activity of human CDK7 with cyclin H/MAT1) in the presence of 10 uM of compound and 10 uM of ATP in comparison with control; assay type: protein-complex assay
[19] = molecular target: Tyrosine-protein kinase Yes (Homo sapiens) (UniProt P07947); test: Percentage activity of human Yes in the presence of 10 uM of compound and 10 uM of ATP in comparison with control
[20] = molecular target: Tyrosine-protein kinase Fes/Fps (Homo sapiens) (UniProt P07332); test: Percentage activity of human Fes in the presence of 10 uM of compound and 10 uM of ATP in comparison with control
[21] = molecular target: Tyrosine-protein kinase receptor UFO (Homo sapiens) (UniProt P30530); test: Percentage activity of human Axl in the presence of 10 uM of compound and 10 uM of ATP in comparison with control
[22] = molecular target: Ca2+/calmodulin-dependent protein kinase II (CaM kinase II) (Rattus norvegicus) (UniProt P11275+P08413+P15791+P11730); test: Percentage activity of rat CaMKII in the presence of 10uM of compound and 10uM of ATP in comparison with control; assay type: protein assay
[23] = molecular target: Inhibitor of nuclear factor kappa-B kinase subunit beta (Homo sapiens) (UniProt O14920); test: Percentage activity of human IKK beta in the presence of 10uM of compound and 10uM of ATP in comparison with control
[24] = system: SCG; test: Cell activity of JNK inhibitors in neuronal apoptosis assay in SCG cells, percentage rescued neurons at 10 uM compound concentration after 24 hours; assay type: functional, Rattus norvegicus
[25] = system: SCG; test: Cell activity of JNK inhibitors in neuronal apoptosis assay in SCG cells, percentage rescued neurons at 3 uM compound concentration after 48 hours; assay type: functional, Rattus norvegicus
In short: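 They were cultured in Leibowitz medium with 5% rat serum, 0.75 µg/mL NGF 7S and arabinosine C 10^-5 M. On day 4, medium was switched to 10 µg/mL anti-NGF antibody without NGF or AraC, with inhibitor in 1% DMSO. After 24 h, cells were refed initial medium minus AraC. After another 24 h, viability was read by MTT (0.5 mg/mL, 30 min, 37 °C), OD 590 nm.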

[26] = system: SCG; test: Cell activity of JNK inhibitors in neuronal apoptosis assay in SCG cells, percentage rescued neurons at 1 uM compound concentration after 24 hours; assay type: functional, cell-based; details: Rattus norvegicus
[27] = system: Saccharomyces cerevisiae; test: Percentage activity of yeast CK1 in the presence of 10 uM of compound and 10 uM of ATP in comparison with control
[28] = molecular target: Insulin-like growth factor 1 receptor (Homo sapiens) (UniProt P08069); test: Percentage activity of human IGF-1R in the presence of 10 uM of compound and 10 uM of ATP in comparison with control
[29] = molecular target: Mitogen-activated protein kinase 9, JNK2 (Homo sapiens) (UniProt P45984); test: Percentage activity of human JNK2a2 in the presence of 10 uM of compound and 10 uM of ATP in comparison with control
Mitogen-activated protein kinase 9, JNK2 (Homo sapiens), sequence (P45984 whole entry, looked up): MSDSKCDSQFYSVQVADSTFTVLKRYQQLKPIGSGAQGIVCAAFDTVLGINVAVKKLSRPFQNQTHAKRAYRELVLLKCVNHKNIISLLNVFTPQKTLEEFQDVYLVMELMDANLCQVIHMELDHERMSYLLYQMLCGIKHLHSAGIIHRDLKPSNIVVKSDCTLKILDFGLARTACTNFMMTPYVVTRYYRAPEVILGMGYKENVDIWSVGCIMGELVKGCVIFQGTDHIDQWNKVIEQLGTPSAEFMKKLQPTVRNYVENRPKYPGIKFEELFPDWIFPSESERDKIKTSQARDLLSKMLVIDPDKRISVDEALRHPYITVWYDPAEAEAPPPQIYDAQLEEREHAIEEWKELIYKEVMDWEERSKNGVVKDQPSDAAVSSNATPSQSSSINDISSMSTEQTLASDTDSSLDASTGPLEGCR

RAF proto-oncogene serine/threonine-protein kinase (Homo sapiens), sequence (P04049 whole entry): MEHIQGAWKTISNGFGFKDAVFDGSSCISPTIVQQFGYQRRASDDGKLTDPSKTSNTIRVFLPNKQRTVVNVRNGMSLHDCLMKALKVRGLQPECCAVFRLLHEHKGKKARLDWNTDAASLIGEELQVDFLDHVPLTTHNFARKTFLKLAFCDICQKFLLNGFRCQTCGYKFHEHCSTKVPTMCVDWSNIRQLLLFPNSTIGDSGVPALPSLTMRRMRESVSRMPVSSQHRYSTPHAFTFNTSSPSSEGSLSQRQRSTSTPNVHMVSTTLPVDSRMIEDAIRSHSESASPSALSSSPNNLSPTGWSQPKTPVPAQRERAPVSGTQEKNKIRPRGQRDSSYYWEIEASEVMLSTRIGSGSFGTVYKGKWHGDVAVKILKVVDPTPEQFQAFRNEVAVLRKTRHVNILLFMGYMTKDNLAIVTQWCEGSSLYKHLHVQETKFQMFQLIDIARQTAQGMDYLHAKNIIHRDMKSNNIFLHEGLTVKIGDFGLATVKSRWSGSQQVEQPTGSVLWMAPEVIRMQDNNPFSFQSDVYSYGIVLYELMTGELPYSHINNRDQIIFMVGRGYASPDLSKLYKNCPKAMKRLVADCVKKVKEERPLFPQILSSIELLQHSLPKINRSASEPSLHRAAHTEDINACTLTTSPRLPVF
Serine/threonine-protein kinase D1 (Homo sapiens), sequence (Q15139 whole entry): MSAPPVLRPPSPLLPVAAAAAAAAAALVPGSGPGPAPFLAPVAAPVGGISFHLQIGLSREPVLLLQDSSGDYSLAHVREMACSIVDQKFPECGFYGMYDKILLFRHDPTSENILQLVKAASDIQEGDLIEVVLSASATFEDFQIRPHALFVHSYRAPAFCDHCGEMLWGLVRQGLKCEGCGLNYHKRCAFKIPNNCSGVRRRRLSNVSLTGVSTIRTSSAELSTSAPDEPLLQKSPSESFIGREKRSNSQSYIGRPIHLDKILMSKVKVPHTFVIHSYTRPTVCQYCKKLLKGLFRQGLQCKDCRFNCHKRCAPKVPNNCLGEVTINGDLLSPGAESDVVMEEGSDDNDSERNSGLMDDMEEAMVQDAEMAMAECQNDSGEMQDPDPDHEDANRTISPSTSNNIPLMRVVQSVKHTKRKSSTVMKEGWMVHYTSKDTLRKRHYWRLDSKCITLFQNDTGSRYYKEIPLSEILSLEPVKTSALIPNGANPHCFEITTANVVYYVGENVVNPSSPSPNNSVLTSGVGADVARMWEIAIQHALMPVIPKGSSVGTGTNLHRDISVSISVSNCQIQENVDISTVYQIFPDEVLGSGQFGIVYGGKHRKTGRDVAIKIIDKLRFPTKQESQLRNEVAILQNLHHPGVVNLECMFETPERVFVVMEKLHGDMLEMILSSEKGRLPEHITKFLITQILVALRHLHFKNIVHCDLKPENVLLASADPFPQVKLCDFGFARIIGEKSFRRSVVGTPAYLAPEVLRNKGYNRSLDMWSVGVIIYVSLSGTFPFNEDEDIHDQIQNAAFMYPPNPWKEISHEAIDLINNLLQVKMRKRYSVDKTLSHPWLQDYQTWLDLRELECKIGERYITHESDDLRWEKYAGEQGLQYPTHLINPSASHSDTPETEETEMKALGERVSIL
Tyrosine-protein kinase receptor UFO (Homo sapiens), sequence (P30530 whole entry): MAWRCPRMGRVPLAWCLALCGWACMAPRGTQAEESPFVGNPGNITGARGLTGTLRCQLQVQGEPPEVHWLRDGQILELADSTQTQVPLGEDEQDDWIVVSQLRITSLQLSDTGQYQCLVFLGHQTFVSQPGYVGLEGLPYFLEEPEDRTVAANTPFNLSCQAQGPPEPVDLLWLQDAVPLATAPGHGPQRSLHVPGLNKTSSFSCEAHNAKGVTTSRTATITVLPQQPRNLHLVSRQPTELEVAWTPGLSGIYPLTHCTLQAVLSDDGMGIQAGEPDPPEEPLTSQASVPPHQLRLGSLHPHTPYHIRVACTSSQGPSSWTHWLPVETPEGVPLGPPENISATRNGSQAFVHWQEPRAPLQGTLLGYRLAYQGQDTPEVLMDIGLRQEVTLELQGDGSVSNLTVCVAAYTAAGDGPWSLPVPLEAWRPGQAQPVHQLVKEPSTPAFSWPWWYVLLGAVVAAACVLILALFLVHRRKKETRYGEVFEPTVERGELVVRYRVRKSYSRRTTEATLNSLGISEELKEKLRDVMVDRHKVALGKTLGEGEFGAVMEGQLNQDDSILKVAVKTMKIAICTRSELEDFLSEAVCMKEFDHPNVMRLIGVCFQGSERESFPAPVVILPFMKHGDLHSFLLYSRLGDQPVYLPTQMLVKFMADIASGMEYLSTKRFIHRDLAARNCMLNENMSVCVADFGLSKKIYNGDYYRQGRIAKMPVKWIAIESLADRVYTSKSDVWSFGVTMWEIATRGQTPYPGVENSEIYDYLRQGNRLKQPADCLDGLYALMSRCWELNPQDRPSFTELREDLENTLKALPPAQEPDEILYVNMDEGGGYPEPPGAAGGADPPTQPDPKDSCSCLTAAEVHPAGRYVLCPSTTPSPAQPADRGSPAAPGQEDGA
Tyrosine-protein kinase Yes (Homo sapiens), sequence (P07947 2-543 limits assumed): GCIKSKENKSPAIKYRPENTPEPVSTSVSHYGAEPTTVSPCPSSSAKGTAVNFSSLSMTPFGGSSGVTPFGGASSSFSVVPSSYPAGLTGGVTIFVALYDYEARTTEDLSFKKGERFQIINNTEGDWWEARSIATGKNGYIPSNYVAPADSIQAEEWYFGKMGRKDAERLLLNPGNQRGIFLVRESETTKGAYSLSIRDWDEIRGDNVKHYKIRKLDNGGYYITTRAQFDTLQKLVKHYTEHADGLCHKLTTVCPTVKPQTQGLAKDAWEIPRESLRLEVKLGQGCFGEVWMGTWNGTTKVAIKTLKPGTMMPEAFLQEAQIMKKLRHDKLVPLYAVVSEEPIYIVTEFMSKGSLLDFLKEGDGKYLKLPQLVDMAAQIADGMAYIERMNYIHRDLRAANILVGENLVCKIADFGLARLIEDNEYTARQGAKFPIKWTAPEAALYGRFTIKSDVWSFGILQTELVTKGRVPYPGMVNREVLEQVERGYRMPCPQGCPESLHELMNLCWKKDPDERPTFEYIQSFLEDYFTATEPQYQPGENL
Tyrosine-protein kinase ZAP-70 (Homo sapiens), sequence (P43403 whole entry): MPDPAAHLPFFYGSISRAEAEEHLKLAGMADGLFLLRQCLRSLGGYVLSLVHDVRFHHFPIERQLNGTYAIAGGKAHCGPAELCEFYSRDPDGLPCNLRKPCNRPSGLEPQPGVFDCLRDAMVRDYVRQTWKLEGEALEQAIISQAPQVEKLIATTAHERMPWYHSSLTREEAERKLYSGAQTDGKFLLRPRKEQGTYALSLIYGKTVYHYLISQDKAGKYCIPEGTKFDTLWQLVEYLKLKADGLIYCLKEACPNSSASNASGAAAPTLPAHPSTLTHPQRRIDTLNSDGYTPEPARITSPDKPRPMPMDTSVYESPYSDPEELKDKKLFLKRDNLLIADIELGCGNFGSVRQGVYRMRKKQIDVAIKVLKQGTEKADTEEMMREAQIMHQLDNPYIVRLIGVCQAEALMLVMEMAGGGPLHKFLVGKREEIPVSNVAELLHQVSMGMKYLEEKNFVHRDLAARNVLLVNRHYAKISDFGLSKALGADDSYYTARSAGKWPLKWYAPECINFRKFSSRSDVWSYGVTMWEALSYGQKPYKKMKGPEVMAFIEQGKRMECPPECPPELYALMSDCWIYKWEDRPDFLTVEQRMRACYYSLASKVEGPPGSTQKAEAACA
Receptor-type tyrosine-protein kinase FLT3 (Homo sapiens), sequence (P36888 whole entry): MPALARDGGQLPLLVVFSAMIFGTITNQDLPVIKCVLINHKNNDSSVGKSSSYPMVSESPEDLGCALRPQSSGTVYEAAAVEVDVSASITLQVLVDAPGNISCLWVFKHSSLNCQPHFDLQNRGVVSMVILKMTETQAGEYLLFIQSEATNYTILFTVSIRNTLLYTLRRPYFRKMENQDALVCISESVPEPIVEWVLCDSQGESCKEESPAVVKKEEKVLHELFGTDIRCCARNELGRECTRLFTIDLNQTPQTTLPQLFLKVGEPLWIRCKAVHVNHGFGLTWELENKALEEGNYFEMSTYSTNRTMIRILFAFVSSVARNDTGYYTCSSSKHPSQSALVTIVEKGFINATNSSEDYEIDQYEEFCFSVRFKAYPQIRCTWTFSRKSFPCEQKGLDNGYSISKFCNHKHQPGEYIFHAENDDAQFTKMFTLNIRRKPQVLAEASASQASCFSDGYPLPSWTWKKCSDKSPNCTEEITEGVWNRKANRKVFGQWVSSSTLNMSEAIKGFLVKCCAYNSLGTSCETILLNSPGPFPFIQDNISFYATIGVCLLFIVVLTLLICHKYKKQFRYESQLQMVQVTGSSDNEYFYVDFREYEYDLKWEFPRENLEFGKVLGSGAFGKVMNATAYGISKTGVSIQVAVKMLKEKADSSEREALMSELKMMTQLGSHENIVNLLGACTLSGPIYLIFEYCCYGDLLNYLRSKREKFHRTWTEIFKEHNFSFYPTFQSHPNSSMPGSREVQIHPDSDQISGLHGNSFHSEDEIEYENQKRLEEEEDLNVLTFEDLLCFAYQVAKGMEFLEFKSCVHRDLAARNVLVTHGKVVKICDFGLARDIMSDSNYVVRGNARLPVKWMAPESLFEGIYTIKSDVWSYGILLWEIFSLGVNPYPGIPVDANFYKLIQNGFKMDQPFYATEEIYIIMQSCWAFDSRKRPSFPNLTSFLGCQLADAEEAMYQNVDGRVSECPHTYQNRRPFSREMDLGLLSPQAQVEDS

- Activity [1]: 102%
- Activity [2]: 92%
- Activity [3]: 99%
- Activity [4]: 93%
- Activity [5]: 93%
- Activity [6]: 75%
- Activity [7]: 101%
- Activity [8]: 6%
- Activity [9]: 100%
- Activity [10]: 99%
- Activity [11]: 94%
- Activity [12]: 78%
- Activity [13]: 89%
- Activity [14]: 121%
- Activity [15]: 103%
- Activity [16]: 78%
- Activity [17]: 97%
- Activity [18]: 94%
- Activity [19]: 61%
- Activity [20]: 134%
- Activity [21]: 134%
- Activity [22]: 93%
- Activity [23]: 96%
- Activity [27]: 85%
- Activity [28]: 108%
- Activity [29]: 16%
Structure (SMILES): O=C(NCc1ccc(S(=O)(=O)N2CCC(n3nnc4ccccc43)CC2)s1)c1ccc(Cl)cc1
- Rescued neurons [24]: 27.3%
- Rescued neurons [25]: 25.2%
- Rescued neurons [26]: inactive
